Values joined by “and” are separate entries in the source; they are usually repeats but may differ in a detail not shown here. Identical values can stand only once.
Assays:
Rattus norvegicus [1] = assay: The compound was tested for IL-1 generation on CMC-LPS air-pouch model at 12.5 mg/Kg by oral administration; format: functional, organism-based
Procedure, shortened: (§1)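 Rats got 10 mL subcutaneous dorsal air, then 6 mL sterile 2% (w/v) CMC-Na in saline into the pouch 24 h later, then 5 ng LPS in 0.5 mL saline 24 h after that. Compound given orally as a suspension in 0.5% methyl cellulose 2 h before LPS. Exudate collected 4 h after LPS. Extra- plus intracellular IL-1 measured by LAF assay against a human recombinant IL-1α curve. Percent inhibition versus control; five rats per group.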

Rattus norvegicus [2] = assay: The compound was tested for IL-1 generation on CMC-LPS air-pouch model at 25 mg/Kg by oral administration; format: functional, organism-based; procedure, shortened: as §1
Rattus norvegicus [3] = assay: % inhibition against arthritis on adjuvant-untreated paw in rats at 100 mg/Kg by oral administration; format: functional
Procedure, shortened: (§2)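 Adjuvant arthritis in rats; drug given orally once daily from the first day of adjuvant treatment. Swelling of the adjuvant-untreated paw measured by plethysmometer on day 15 after adjuvant; % inhibition versus control. Mean ± SEM of 6–10 animals; significance versus control.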

Rattus norvegicus [4] = assay: % inhibition against arthritis on adjuvant-untreated paw in rats at 12.5 mg/Kg by oral administration; format: functional; procedure, shortened: as §2
Rattus norvegicus [5] = assay: % inhibition against arthritis on adjuvant-untreated paw in rats at 25 mg/Kg by oral administration; format: functional; procedure, shortened: as §2
Rattus norvegicus [6] = assay: % inhibition against arthritis on adjuvant-untreated paw in rats at 50 mg/Kg by oral administration; format: functional; procedure, shortened: as §2
Rattus norvegicus [7] = assay: The compound was tested for PGE-2 generation on CMC-LPS air-pouch model at 100 mg/Kg by oral administration; format: functional, organism-based
Procedure, shortened: (§3)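 Rat dorsal air pouch: CMC-Na (2% w/v, 6 mL) injected 24 h after the air, LPS (5 ng) 24 h after that. Oral dosing as a suspension in 0.5% methyl cellulose 2 h before LPS. Exudate sampled 4 h post-LPS; PGE2 in the exudate supernatant measured by radioimmunoassay. Percent inhibition versus control; five animals per group.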

Rattus norvegicus [8] = assay: The compound was tested for PGE-2 generation on CMC-LPS air-pouch model at 12.5 mg/Kg by oral administration; format: functional, organism-based; procedure, shortened: as §3
Rattus norvegicus [9] = assay: The compound was tested for PGE-2 generation on CMC-LPS air-pouch model at 200 mg/Kg by oral administration; format: functional, organism-based; procedure, shortened: as §3
Rattus norvegicus [10] = assay: The compound was tested for PGE-2 generation on CMC-LPS air-pouch model at 25 mg/Kg by oral administration; format: functional, organism-based; procedure, shortened: as §3
Rattus norvegicus [11] = assay: The compound was tested for PGE-2 generation on CMC-LPS air-pouch model at 50 mg/Kg by oral administration; format: functional, organism-based; procedure, shortened: as §3
Rattus norvegicus [12] = assay: In vivo percent inhibition of IL-1 generation in rat CMC-LPS air pouch model at 100 uM concentration (local administration); format: functional
Procedure, shortened: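 Rat air pouch: 10 mL air s.c. into the dorsum, 2% CMC-Na in saline 24 h later, then LPS 5 ng 24 h after CMC. Compound given locally in 5% EtOH-RPMI with 30% autologous serum, 100 μM final in exudate, at 30 min before and just before LPS. Exudate IL-1 (extra- plus intracellular) read by LAF at 4 h. n=5; % inhibition ± SEM.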

Rattus norvegicus [13] = assay: Compound was evaluated in vivo for the percent inhibition of IL-1 generation in rat CMC-LPS air pouch model at 50 mg/Kg concentration (oral administration); format: functional
Procedure, shortened: (§4)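 Rat CMC-LPS air pouch: air s.c., 2% CMC-Na 24 h later, LPS 5 ng 24 h after that. Compound given orally in 0.5% methyl cellulose 2 h before LPS. Exudate collected at 4 h; IL-1 (extra- plus intracellular) read by LAF assay against a recombinant human IL-1α curve.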

Rattus norvegicus [14] = assay: Inhibitory activity against Granuloma on CMC-LPS air-pouch model at 100 mg/Kg by oral administration; format: functional
Procedure, shortened: (§5)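 Rat CMC-LPS air pouch (air, 2% CMC-Na, then LPS 5 ng). Oral dosing in 0.5% methyl cellulose 2 h before LPS. Granuloma wet weight determined 5 days after LPS; % inhibition versus control, with an LPS-free group included.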

Rattus norvegicus [15] = assay: Inhibitory activity against Granuloma on CMC-LPS air-pouch model at 12.5 mg/Kg by oral administration; format: functional; procedure, shortened: as §5
Rattus norvegicus [16] = assay: Inhibitory activity against Granuloma on CMC-LPS air-pouch model at 200 mg/Kg by oral administration; format: functional; procedure, shortened: as §5
Rattus norvegicus [17] = assay: Inhibitory activity against Granuloma on CMC-LPS air-pouch model at 25 mg/Kg by oral administration; format: functional; procedure, shortened: as §5
Rattus norvegicus [18] = assay: Inhibitory activity against IL-1 on CMC-LPS air-pouch model at 100 mg/Kg by oral administration; format: functional; procedure, shortened: as §4
Rattus norvegicus [19] = assay: Inhibitory activity against IL-1 on CMC-LPS air-pouch model at 12.5 mg/Kg by oral administration; format: functional; procedure, shortened: as §4
Rattus norvegicus [20] = assay: Inhibitory activity against IL-1 on CMC-LPS air-pouch model at 200 mg/Kg by oral administration; format: functional; procedure, shortened: as §4
Rattus norvegicus [21] = assay: Inhibitory activity against IL-1 on CMC-LPS air-pouch model at 25 mg/Kg by oral administration; format: functional; procedure, shortened: as §4
Rattus norvegicus [22] = assay: Inhibitory activity against IL-1 on CMC-LPS air-pouch model at 50 mg/Kg by oral administration; format: functional; procedure, shortened: as §4
Rattus norvegicus [23] = assay: Inhibitory activity against PGE-2 on CMC-LPS air-pouch model at 100 mg/Kg by oral administration; format: functional
Procedure, shortened: (§6)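 Rat CMC-LPS air pouch (air, 2% CMC-Na, then LPS 5 ng). Oral dosing in 0.5% methyl cellulose 2 h before LPS. PGE2 in the exudate supernatant collected 4 h after LPS, measured by radioimmunoassay.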

Rattus norvegicus [24] = assay: Inhibitory activity against PGE-2 on CMC-LPS air-pouch model at 12.5 mg/Kg by oral administration; format: functional; procedure, shortened: as §6
Rattus norvegicus [25] = assay: Inhibitory activity against PGE-2 on CMC-LPS air-pouch model at 200 mg/Kg by oral administration; format: functional; procedure, shortened: as §6
Rattus norvegicus [26] = assay: Inhibitory activity against PGE-2 on CMC-LPS air-pouch model at 25 mg/Kg by oral administration; format: functional; procedure, shortened: as §6
Rattus norvegicus [27] = assay: Inhibitory activity against PGE-2 on CMC-LPS air-pouch model at 50 mg/Kg by oral administration; format: functional; procedure, shortened: as §6
Rattus norvegicus [28] = assay: Activity against arthritis on adjuvant-untreated paw in rats at 25 mg/Kg by oral administration; format: functional; procedure, shortened: as §2
Rattus norvegicus [29] = assay: Activity against arthritis on adjuvant-untreated paw in rats at 50 mg/Kg by oral administration; format: functional; procedure, shortened: as §2
Rattus norvegicus [30] = assay: Activity against arthritis on adjuvant-untreated paw in rats at 100 mg/Kg by oral administration; format: functional; procedure, shortened: as §2
Rattus norvegicus [31] = assay: Activity against arthritis on adjuvant-untreated paw in rats at 12.5 mg/Kg by oral administration; format: functional; procedure, shortened: as §2
Rattus norvegicus [32] = assay: The compound was tested for Granuloma generation on CMC-LPS air-pouch model at 25 mg/Kg by oral administration; format: functional; procedure, shortened: as §5
Rattus norvegicus [33] = assay: The compound was tested for Granuloma generation on CMC-LPS air-pouch model at 50 mg/Kg by oral administration; format: functional; procedure, shortened: as §5
Rattus norvegicus [34] = assay: The compound was tested for Granuloma generation on CMC-LPS air-pouch model at 100 mg/Kg by oral administration; format: functional; procedure, shortened: as §5
Rattus norvegicus [35] = assay: The compound was tested for Granuloma generation on CMC-LPS air-pouch model at 12.5 mg/Kg by oral administration; format: functional; procedure, shortened: as §5
Rattus norvegicus [36] = assay: The compound was tested for Granuloma generation on CMC-LPS air-pouch model at 200 mg/Kg by oral administration; format: functional; procedure, shortened: as §5
Rattus norvegicus [37] = assay: Inhibitory activity against Granuloma on CMC-LPS air-pouch model at 50 mg/Kg by oral administration; format: functional; procedure, shortened: as §5
Rattus norvegicus [38] = assay: The compound was tested for IL-1 generation on CMC-LPS air-pouch model at 2.5 mg/kg by oral administration; format: functional; procedure, shortened: as §1
Rattus norvegicus [39] = assay: % inhibition against arthritis on adjuvant-untreated paw in rats at 5 mg/kg by oral administration; format: functional; procedure, shortened: as §2
Rattus norvegicus [40] = assay: Inhibitory activity against Granuloma on CMC-LPS air-pouch model at 10 mg/kg by oral administration; format: functional; procedure, shortened: as §5
Rattus norvegicus [41] = assay: Inhibitory activity against Granuloma on CMC-LPS air-pouch model at 2.5 mg/kg by oral administration; format: functional; procedure, shortened: as §5
Rattus norvegicus [42] = assay: Inhibitory activity against IL-1 on CMC-LPS air-pouch model at 10 mg/kg by oral administration; format: functional; procedure, shortened: as §4
Rattus norvegicus [43] = assay: Inhibitory activity against IL-1 on CMC-LPS air-pouch model at 2.5 mg/kg by oral administration; format: functional; procedure, shortened: as §4
Rattus norvegicus [44] = assay: Inhibitory activity against PGE-2 on CMC-LPS air-pouch model at 10 mg/kg by oral administration; format: functional; procedure, shortened: as §6
Rattus norvegicus [45] = assay: Inhibitory activity against PGE-2 on CMC-LPS air-pouch model at 2.5 mg/kg by oral administration; format: functional; procedure, shortened: as §6

SMILES: CCc1cccc2c(/C=C(/C)C(=O)O)cc(OC)c(O)c12
- Concentration (Rattus norvegicus [1]): 1290 U/mL
- Concentration (Rattus norvegicus [2]): 1030 U/mL
- inhibition in vivo at 100 mg/kg (Rattus norvegicus [3]): 51.4%
- inhibition in vivo at 12.5 mg/kg (Rattus norvegicus [4]): 20.1%
- inhibition in vivo at 25 mg/kg (Rattus norvegicus [5]): 34.1%
- inhibition in vivo at 50 mg/kg (Rattus norvegicus [6]): 38.8%
- Concentration (Rattus norvegicus [7]): 0.8 ng/mL
- Concentration (Rattus norvegicus [8]): 5.9 ng/mL
- Concentration (Rattus norvegicus [9]): 0.9 ng/mL
- Concentration (Rattus norvegicus [10]): 5.2 ng/mL
- Concentration (Rattus norvegicus [11]): 2.9 ng/mL
- Inhibition (Rattus norvegicus [12]): 94% and 91%
- inhibition in vivo at 50 mg/kg (Rattus norvegicus [13]): 65%
- inhibition in vivo at 100 mg/kg (Rattus norvegicus [14]): 76%
- inhibition in vivo at 12.5 mg/kg (Rattus norvegicus [15]): < 25%
- inhibition in vivo at 200 mg/kg (Rattus norvegicus [16]): 87%
- inhibition in vivo at 25 mg/kg (Rattus norvegicus [17]): 37%
- inhibition in vivo at 100 mg/kg (Rattus norvegicus [18]): 84%
- inhibition in vivo at 12.5 mg/kg (Rattus norvegicus [19]): < 25%
- inhibition in vivo at 200 mg/kg (Rattus norvegicus [20]): 91%
- inhibition in vivo at 25 mg/kg (Rattus norvegicus [21]): 40%
- inhibition in vivo at 50 mg/kg (Rattus norvegicus [22]): 65%
- inhibition in vivo at 100 mg/kg (Rattus norvegicus [23]): 91%
- inhibition in vivo at 12.5 mg/kg (Rattus norvegicus [24]): 35%
- inhibition in vivo at 200 mg/kg (Rattus norvegicus [25]): 90%
- inhibition in vivo at 25 mg/kg (Rattus norvegicus [26]): 43%
- inhibition in vivo at 50 mg/kg (Rattus norvegicus [27]): 68%
- Swelling (Rattus norvegicus [28]): 36.4%
- Swelling (Rattus norvegicus [29]): 33.8%
- Swelling (Rattus norvegicus [30]): 26.8%
- Swelling (Rattus norvegicus [31]): 44.1%
- Wet weight (Rattus norvegicus [32]): 1.61 g
- Wet weight (Rattus norvegicus [33]): 1.49 g
- Wet weight (Rattus norvegicus [34]): 1.25 g
- Wet weight (Rattus norvegicus [35]): 1.93 g
- Wet weight (Rattus norvegicus [36]): 1.16 g
- inhibition in vivo at 50 mg/kg (Rattus norvegicus [37]): 49%

SMILES: C[C@]12C=CC(=O)C=C1CC[C@@H]1[C@@H]2[C@@H](O)C[C@@]2(C)[C@H]1CC[C@]2(O)C(=O)CO [PREDNISOLONE]
- IL-1 level (Rattus norvegicus [38]): 596 units/mL
- inhibition in vivo at 5 mg/kg (Rattus norvegicus [39]): 44.4%
- inhibition in vivo at 10 mg/kg (Rattus norvegicus [40]): 88%
- inhibition in vivo at 2.5 mg/kg (Rattus norvegicus [41]): 48%
- inhibition in vivo at 10 mg/kg (Rattus norvegicus [42]): 64%
- inhibition in vivo at 2.5 mg/kg (Rattus norvegicus [43]): 34%
- inhibition in vivo at 10 mg/kg (Rattus norvegicus [44]): 86%
- inhibition in vivo at 2.5 mg/kg (Rattus norvegicus [45]): 69%

From ChEMBL document CHEMBL1126114, “A novel orally active inhibitor of IL-1 generation: synthesis and structure-activity relationships of 3-(4-hydroxy-1-naphthalenyl)-2-propenoic acid derivatives” (J Med Chem, 1992)
